High-throughput results (PubChem)
Only a selection was taken, and hits are over-represented in it overall.
H69AR inhibit = blocks growth of human H69AR lung tumor cells. AID 598. actives 6% (n = 85,000). H69AR lung tumor viability, ATP luminescence, 72 h; stronger effect = lower value. viability, % at 10 µM;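 active means viability at or below 40%; inactive means viability above 40%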;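 further: multidrug resistant small cell line overexpressing MRP-1 efflux transporter; 100% = mean luminescence of untreated control wells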
HUVEC prolif 384 = blocks proliferation of human endothelial cells; HUVEC proliferation, CellTiter-Glo luminescence, 72 h; stronger effect = lower value; viability, % at 10 µM (by protocol); actives 1.1% (n = 86,000);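 active means viability at or below 30%; inactive means viability above 30%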;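 further: 100% = median luminescence of DMSO-only cell control wells on each plate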
HCT116 PTEN-null = PTEN-deleted cell growth suppression; HCT116 PTEN-null viability, CellTiter-Glo, 60 h; stronger effect = lower value; actives 1.2% (n = 140,000); viability, % at 10 µM;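 active means viability at or below a set limit, 4 SD under the median of all tested compounds, cut at about 3.7% in these data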;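 further: PTEN knockout HCT116 line with beta catenin targeted HCT116 as companion control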
Fibroblast inh = blocks proliferation of human lung fibroblasts | LL 47 human lung fibroblast viability, ATP luminescence; stronger effect = lower value | AID 719 | actives 1.1% (n = 85,000) | viability, % at 10 µM;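 active means viability at or below 50% in the single dose screen; inactive means viability above 50%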;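 further: compound exposure lasted 72 h before the ATP readout; 100% = median luminescence of untreated cell-only wells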
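Test system: LL 47 human lung fibroblasts; Quantity: 1,150 cells/well; Buffer or medium: IMEM plus 15% FBS; Dosing: tenfold compound dosing solution, DMSO at 0.1%; Timing: overnight cell rest, 72 h compound treatment at 37 °C; Detection: ATP-based CellTiter-Glo luminescent readout; Read-out basis: viability percentage against median untreated-cell control; Controls: cell-only wells, no compound.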
bCat KO growth = beta-catenin-lacking colon tumor cell growth suppression. HCT116 beta-catenin knockout viability, CellTiter-Glo, 60 h; stronger effect = lower value. viability, % at 10 µM. actives 1.5% (n = 140,000). AID 818;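 active means viability at or under a set limit, the compound median less 4 SD, cut at about 6% in these data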;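 further: 0% = Hyamine 1622 control at 20 µM and 100% = untreated cell control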
The depositor's hits bear a star; . = no result shown.

SMILES | H69AR inhibit | HUVEC prolif 384 | HCT116 PTEN-null | Fibroblast inh | bCat KO growth
O=C(CN1CCN(C/C=C/c2ccccc2)CC1)Nc1cc([N+](=O)[O-])ccc1Cl | . | . | 95 | . | 86
N#CC1=C(N)NC(SCc2ccccc2)=C(C#N)C12CCCCC2 | 11* | 26* | 37 | 60 | 16
N#C/C(=C/c1ccc(N2CCCCCC2)o1)c1cccc(F)c1 | 37* | 95 | 69 | 87 | 47
CCNC(=S)SCCOc1ccc(C)cc1 | . | . | 89 | . | 92
CC(=O)c1c(C)[nH]c(C(=O)N2CCN(c3cc(Cl)ccc3C)CC2)c1C | 17* | 51 | 18 | 55 | 20
CC1=CC(C)(C)n2c(O)c(N=N)c3cc(C)cc1c32 | . | . | 70 | . | 71
CCCCCCCCCCCCCCCC[n+]1ccc(/C=N/O)cc1 | . | . | 1.0* | . | 0.9*
O=c1oc2ccccc2c(Nc2ccccc2)c1[N+](=O)[O-] | 96 | 90 | 93 | 104 | 83
Cc1ccc(NS(=O)(=O)c2cccc(C(=O)Nc3cc(C)on3)c2)cc1 | 80 | 90 | 80 | 104 | 68
O=C1O/C(=C\c2ccccc2)c2ccccc21 | . | . | 97 | . | 95
Cc1cc2c(ncn2Cc2ccccc2)c([N+](=O)[O-])c1C | . | . | 90 | . | 89
COC(=O)c1[nH]c2ccc(Br)cc2c1NC(=O)CN1CCCc2ccccc21 | 21* | 64 | 48 | 75 | 41
CCCCCCCCC[n+]1cccc2c3ccccc3ccc21 | . | . | 1.2* | . | 1.2*
Cc1ccc(NC(=O)CSc2nnc([C@@H]3CCCN3C(=O)OC(C)(C)C)o2)c(C)c1 | 35* | 99 | 105 | 103 | 99
CCCCC(=O)Nc1cc(NC(=O)CC)ccc1Cl | 86 | 85 | 93 | 94 | 105
CCn1cc(C(=O)NCCc2ccccc2)c(=O)c2cc(F)c(N3CCN(C)CC3)cc21 | 42 | 17* | 53 | 79 | 51
CCCn1c(Nc2nc3ccccc3n2C)nc2ccccc21 | 3.1* | 3.0* | 2.0* | 102 | 2.2*
COc1cccc(-n2nnnc2SCC(=O)Nc2ccc(C(C)=O)cc2)c1 | 99 | 108 | 94 | 104 | 85
O=C(Nc1ccc(S(=O)(=O)N2CCCCC2)cc1)C1CCCN(C(=O)c2ccc(Cl)cc2)C1 (centres undefined) | . | . | 40 | . | 40
CCC(C)(C)n1nnnc1CN1CCN(C(c2ccccc2)c2ccccc2)CC1 | 56 | 90 | 69 | 97 | 66
CC1SC(C)C(=O)N(CC(=O)NCc2ccc(F)cc2)C1=O (centres undefined) | . | . | 96 | . | 100
Cc1ccc(-c2nc3cnccn3c2Nc2ccc3c(c2)OCO3)cc1 | 25* | 78 | 58 | 92 | 63
COc1ccc(Cl)cc1-c1nc(-c2ccc(NC(=O)c3cccs3)cc2)no1 | . | . | 2.5* | . | 3.3*
Cc1cccc(NC(=O)/C=C/c2ccc([N+](=O)[O-])s2)c1 | . | . | 1.1* | . | 2.8*
CCOC(=O)CN1C(=O)C(O)(CC(=O)c2cccc(OC)c2)c2ccccc21 (centres undefined) | 28* | 101 | 56 | 95 | 49
SMILES | H69AR inhibit | HUVEC prolif 384 | HCT116 PTEN-null | Fibroblast inh | bCat KO growth
CS(=O)(=O)c1ccc2nc(NC(=O)Cc3ccccc3)sc2c1 | 72 | 92 | . | 100 | .
COc1ccc(OC)c(/C=N/NC(=O)c2ccc(Cn3cc([N+](=O)[O-])cn3)o2)c1 | . | . | 96 | . | 98
Cn1c(=O)c2c(ncn2CC(O)CO)n(C)c1=O (centres undefined) | 97 | 98 | 96 | 89 | 102
Cc1cc2oc(=O)cc(CSc3nc(N)cc(N)n3)c2cc1C | . | . | 104 | . | 106
CCOC(=O)c1c(CSc2nc(C)cc(C)c2C#N)n(C)c2cc(Br)c(OC(C)=O)cc12 | . | . | 38 | . | 30
O=C(Nc1nc2ccccc2[nH]1)c1ccc(Cl)c(S(=O)(=O)N2CCCC2)c1 | 12* | 75 | 39 | 73 | 25
COc1ccc(NC(=O)c2cc(-c3cc(C)cc(C)c3O)n[nH]2)cc1Cl | 21* | 44 | 4 | 97 | 10
COc1ccc(NC(=O)CCc2ccccc2)cc1NC(=O)c1ccco1 | 36* | 64 | 79 | 98 | 80
CCOC(=O)C1=C(C)OC(N)=C(C#N)C1c1cc2c(cc1Br)OCO2 (centres undefined) | 30* | 89 | 87 | 92 | 85
CN1c2ccccc2C(C)(C)C12CC(c1ccc(Cl)c(S(=O)(=O)N3CCCC3)c1)=NO2 (centres undefined) | . | . | 82 | . | 73
